Experimental data published in ChEMBL document CHEMBL2062456, “Green synthesis and anti-infective activities of fluorinated pyrazoline derivatives” (2012).
≈ marks a conversion by molar mass, not a printed value.

How the values were obtained:
Type in all cases: functional
[1] = tested on: Mycobacterium tuberculosis; assay: Antitubercular activity against Mycobacterium tuberculosis H37Rv by Lowenstein-Jensen slope method
How it was run: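 Lowenstein–Jensen medium used both to grow the strain and to dilute test drugs. Inoculum adjusted to 1 mg/mL. Compounds were made as 2 mg/mL stocks and diluted with 1% DMSO. Primary screen at 500, 250 and 125; actives were retested at 100 down to 1.5625 (twofold series). MIC is the minimum concentration inhibiting 99% of growth. Vehicle and reference controls were included, and tests were run in duplicate.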

Bacillus subtilis = assay: Antibacterial activity against Bacillus subtilis MTCC 441
Staphylococcus aureus = assay: Antibacterial activity against Staphylococcus aureus MTCC 96
Escherichia coli = assay: Antibacterial activity against Escherichia coli MTCC 443
Aspergillus niger = assay: Antifungal activity against Aspergillus niger MTCC 282
Candida albicans = assay: Antifungal activity against Candida albicans MTCC 227
Aspergillus clavatus = assay: Antifungal activity against Aspergillus clavatus MTCC 1323
Streptococcus pyogenes = assay: Antibacterial activity against Streptococcus pyogenes MTCC 442

| Compound | MIC99 [1] [µg/mL] | MIC99 (Bacillus subtilis) [µg/mL] | MIC99 (Staphylococcus aureus) [µg/mL] | MIC99 (Escherichia coli) [µg/mL] | MIC99 (Aspergillus niger) [µg/mL] | MIC99 (Candida albicans) [µg/mL] | MIC99 (Aspergillus clavatus) [µg/mL] | MIC99 (Streptococcus pyogenes) [µg/mL] |
| --- | --- | --- | --- | --- | --- | --- | --- | --- |
| Cc1ccc(C2CC(c3cn(-c4ccccc4)nc3-c3ccc(F)cc3)=NN2)cc1 (configuration not stated) | 10 (≈ 25.2 µM) | 50 (≈ 126 µM) | 12.5 (≈ 31.5 µM) | 50 (≈ 126 µM) | 100 (≈ 252 µM) | 25 (≈ 63.1 µM) | 100 (≈ 252 µM) | 10 (≈ 25.2 µM) |
| NNC(=O)c1ccncc1 [ISONIAZID] | 0.2 (≈ 1.46 µM) |  |  |  |  |  |  |  |
| NYSTATIN |  |  |  |  | 100 | 100 | 100 |  |
| Fc1ccc(-c2nn(-c3ccccc3)cc2C2=NNC(c3ccc(Cl)cc3)C2)cc1 (configuration not stated) | 6.25 (≈ 15 µM) | 25 (≈ 60 µM) | 20 (≈ 48 µM) | 25 (≈ 60 µM) | 50 (≈ 120 µM) | 100 (≈ 240 µM) | 50 (≈ 120 µM) | 20 (≈ 48 µM) |
| O=C(O)c1cn(C2CC2)c2cc(N3CCNCC3)c(F)cc2c1=O [CIPROFLOXACIN] |  | 25 (≈ 75.4 µM) | 50 (≈ 151 µM) | 25 (≈ 75.4 µM) |  |  |  | 50 (≈ 151 µM) |
| Fc1ccc(-c2nn(-c3ccccc3)cc2C2=NNC(c3ccc(F)cc3)C2)cc1 (configuration not stated) | 25 (≈ 62.4 µM) | 25 (≈ 62.4 µM) | 25 (≈ 62.4 µM) | 20 (≈ 49.9 µM) | 50 (≈ 125 µM) | 20 (≈ 49.9 µM) | 50 (≈ 125 µM) | 25 (≈ 62.4 µM) |
| O=C(N[C@H](CO)[C@H](O)c1ccc([N+](=O)[O-])cc1)C(Cl)Cl [CHLORAMPHENICOL] |  | 50 (≈ 155 µM) | 50 (≈ 155 µM) | 50 (≈ 155 µM) |  |  |  | 50 (≈ 155 µM) |
| O=C(/C=C/c1cn(-c2ccccc2)nc1-c1ccc(F)cc1)c1ccc(Cl)cc1 | 10 (≈ 24.8 µM) | 12.5 (≈ 31 µM) | 25 (≈ 62.1 µM) | 6.25 (≈ 15.5 µM) | > 100 | 100 (≈ 248 µM) | > 100 | 20 (≈ 49.6 µM) |
| Cc1ccc(C(=O)/C=C/c2cn(-c3ccccc3)nc2-c2ccc(F)cc2)cc1 | 6.25 (≈ 16.3 µM) | 20 (≈ 52.3 µM) | 20 (≈ 52.3 µM) | 12.5 (≈ 32.7 µM) | 100 (≈ 261 µM) | 50 (≈ 131 µM) | 100 (≈ 261 µM) | 25 (≈ 65.4 µM) |
| O=C(/C=C/c1cn(-c2ccccc2)nc1-c1ccc(F)cc1)c1ccccc1 | 50 (≈ 136 µM) | 25 (≈ 67.9 µM) | 10 (≈ 27.1 µM) | 20 (≈ 54.3 µM) | 50 (≈ 136 µM) | 25 (≈ 67.9 µM) | 50 (≈ 136 µM) | 12.5 (≈ 33.9 µM) |
| COC1=CC(=O)C[C@@H](C)[C@]12Oc1c(Cl)c(OC)cc(OC)c1C2=O [GRISEOFULVIN] |  |  |  |  | 100 (≈ 283 µM) | 500 (≈ 1420 µM) | 100 (≈ 283 µM) |  |
| GENTAMICIN |  | 1 | 0.25 | 0.05 |  |  |  | 0.5 |
| CCn1cc(C(=O)O)c(=O)c2cc(F)c(N3CCNCC3)cc21 [NORFLOXACIN] |  | 10 (≈ 31.3 µM) | 10 (≈ 31.3 µM) | 10 (≈ 31.3 µM) |  |  |  | 10 (≈ 31.3 µM) |
| Fc1ccc(-c2nn(-c3ccccc3)cc2C2=NNC(c3ccc(Br)cc3)C2)cc1 (configuration not stated) | 50 (≈ 108 µM) | 10 (≈ 21.7 µM) | 6.25 (≈ 13.5 µM) | 6.25 (≈ 13.5 µM) | 10 (≈ 21.7 µM) | 10 (≈ 21.7 µM) | 10 (≈ 21.7 µM) | 10 (≈ 21.7 µM) |
| Fc1ccc(-c2nn(-c3ccccc3)cc2C2=NNC(c3ccccc3)C2)cc1 (configuration not stated) | 25 (≈ 65.4 µM) | 20 (≈ 52.3 µM) | 50 (≈ 131 µM) | 10 (≈ 26.1 µM) | 50 (≈ 131 µM) | 50 (≈ 131 µM) | 50 (≈ 131 µM) | 50 (≈ 131 µM) |
| O=C(/C=C/c1cn(-c2ccccc2)nc1-c1ccc(F)cc1)c1ccc(F)cc1 | 25 (≈ 64.7 µM) | 20 (≈ 51.8 µM) | 6.25 (≈ 16.2 µM) | 25 (≈ 64.7 µM) | 20 (≈ 51.8 µM) | 100 (≈ 259 µM) | 20 (≈ 51.8 µM) | 10 (≈ 25.9 µM) |
| CC1(C)S[C@@H]2[C@H](NC(=O)[C@H](N)c3ccccc3)C(=O)N2[C@H]1C(=O)O [AMPICILLIN] |  | 100 (≈ 286 µM) | 250 (≈ 715 µM) | 100 (≈ 286 µM) |  |  |  | 100 (≈ 286 µM) |
| O=C(/C=C/c1cn(-c2ccccc2)nc1-c1ccc(F)cc1)c1ccc(Br)cc1 | 50 (≈ 112 µM) | 20 (≈ 44.7 µM) | 25 (≈ 55.9 µM) | 20 (≈ 44.7 µM) | > 100 | 10 (≈ 22.4 µM) | > 100 | 20 (≈ 44.7 µM) |
